Our source for the MIC, ED50 and Ratio values is ChEMBL document CHEMBL1124927, “Synthesis and structure-activity relationships of new 7-[3-(fluoromethyl)piperazinyl]- and -(fluorohomopiperazinyl)quinolone antibacterials” (1990).

In one assay the test system is Pseudomonas aeruginosa. The experiment in a line: In vitro minimal inhibitory concentration against Pseudomonas aeruginosa 12-4-4 (Pa). Format: functional. The gist of the method: (§1)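 Agar dilution: two-fold serial drug dilutions in Mueller–Hinton agar; plates inoculated with 1–5 × 10⁴ CFU via Steers multiple inocula replicator; incubated 18 h at 35 °C. MIC = lowest concentration preventing macroscopic growth.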

For assay [1], the system named is Staphylococcus aureus. As to the kind of experiment: In vitro minimal inhibitory concentration against Staphylococcus aureus Smith (MP) (Sa(A)). Format: functional. The procedure, abridged: as §1
Assay [2] concerns Enterobacter cloacae. As to the kind of experiment: (§2) In vitro minimal inhibitory concentration against Enterobacter cloacae VGH-84-39 (Et(c)). The class given is functional.
Assay [3] relates to Staphylococcus aureus. As to the kind of experiment: In vitro minimal inhibitory concentration against Staphylococcus aureus ATCC 29213 (Sa(B)). The class given is functional. The procedure, abridged: as §1
For assay [4], the system named is Enterococcus faecalis. As to the kind of experiment: In vitro minimal inhibitory concentration against Streptococcus faecalis UCI-85 (Sf(U)). Format: functional. The gist of the method:
as §1

The subject of assay [5] is Enterococcus faecalis. The experiment in a line: In vitro minimal inhibitory concentration Streptococcus faecalis VGH-84 (Sf(V)). Format: functional. The gist of the method:
as §1

Assay [6] deals with Escherichia coli. As to the kind of experiment: In vitro minimal inhibitory concentration against Escherichia coli ATCC 25922 (Ec(A)). Format: functional. The gist of the method:
as §1

The test system of a further assay is Morganella morganii. The experiment in a line: In vitro minimal inhibitory concentration against Morganella morganii CMC-84-39 (Mn). Format: functional. The procedure, abridged:
as §1

Assay [7] concerns Escherichia coli. As to the kind of experiment: In vitro minimal inhibitory concentration against Escherichia coli #311 (Ec(B)). Format: functional. The procedure, abridged:
as §1

Assay [8] concerns Staphylococcus aureus. The experiment in a line: Median effective dose against female mice infected with Staphylococcus aureus Smith after oral administration. The class given is functional. The procedure, abridged: (§3)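 CD-1 female mice (20 ± 2 g) infected ip with 0.5 mL standardized bacterial suspension (E. coli #311 in trypticase–soy broth; S. aureus Smith in 5% hog gastric mucin). Dosed 0.5 h post-infection, oral or subcutaneous, 2-fold dose increments in 0.5 mL 0.2% aqueous agar; five mice per dose. 7-day survival pooled from three tests; ED50 by probit analysis, 95% confidence limits.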

Assay [9] concerns Staphylococcus aureus. As to the kind of experiment: Median effective dose against female mice infected with Staphylococcus aureus Smith after subcutaneous administration. The class given is functional. The settings on record: sc. The procedure, abridged: as §3
The subject of assay [10] is Escherichia coli. As to the kind of experiment: animal or person. The settings on record: in Mus musculus, sc.
Assay [11] has as its system Escherichia coli. As to the kind of experiment: animal or person. Particulars: in Mus musculus, po.
For assay [12], the system named is Enterobacter cloacae. The description is as §2. Format: functional. The procedure, abridged:
as §1
The source holds these as a separate data set.

Assay [13] has as its system Escherichia coli. The experiment in a line: Median effective dose against female mice infected with Escherichia coli #311 after oral administration. Format: functional. The procedure, abridged: as §3
Assay [14] can be described thus: Ratio of ED50 value of (po/sc) was determined for Staphylococcus aureus Smith. The class given is functional. The procedure, abridged: (§4)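 Oral and subcutaneous ED50 values from ip-infected CD-1 female mice (treated 0.5 h post-infection, 2-fold doses in 0.2% aqueous agar, five mice/dose, 7-day survival, three pooled tests, probit analysis); ratio taken as po ED50 divided by sc ED50, as an index of absorption.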

Assay [15] concerns Escherichia coli. As to the kind of experiment: Median effective dose against female mice infected with Escherichia coli #311 after subcutaneous administration. The class given is functional. The settings on record: sc. The gist of the method:
as §3

A short description of assay [16]: Ratio of ED50 value of (po/sc) was determined for Escherichia coli #311. Format: functional. The procedure, abridged:
as §4

Values after ≈ are worked out from the molar mass of the structure shown. A value given as a limit tells only on which side of the number the result lay.

As usually defined, the MIC is the lowest concentration found to suppress growth. Lower therefore signals inhibition by little substance. Regarding `O=C(O)c1cn(C2CC2)c2cc(N3CCCNCC3)c(F)cc2c1=O`, the MIC turned out to be 1 µg/mL (≈ 2.9 µM) against Pseudomonas aeruginosa; 0.25 µg/mL (≈ 0.724 µM) against Staphylococcus aureus [1]; 0.03 µg/mL (≈ 0.0869 µM) with Enterobacter cloacae [2]; 2 µg/mL (≈ 5.79 µM) with Staphylococcus aureus [3]; 2 µg/mL (≈ 5.79 µM) in the assay with Enterococcus faecalis [4]; 1 µg/mL (≈ 2.9 µM) in the assay with Enterococcus faecalis [5]. Also, the MIC in the assay with Escherichia coli [6], with Morganella morganii and in the assay with Escherichia coli [7] was 0.03 µg/mL (≈ 0.0869 µM) each time.

For orientation: ED50 means the midpoint of the dose-response relation. A lower ED50 goes with greater potency. Take `O=C(O)c1cn(C2CC2)c2cc(N3CCNCC3)c(F)cc2c1=O` [CIPROFLOXACIN]: the ED50 in the assay on Staphylococcus aureus [8] stood at 3.8 mg/kg; in the assay with Staphylococcus aureus [9] it was 0.69 mg/kg; in the assay on Escherichia coli [10] it was 0.07 mg/kg; with Escherichia coli [11], 0.49 mg/kg. Also, the minimum inhibitory concentration (MIC) in the assay on Staphylococcus aureus [1] is 0.25 µg/mL (≈ 0.754 µM); against Staphylococcus aureus [3] it was 1 µg/mL (≈ 3.02 µM); against Enterococcus faecalis [4] it was 1 µg/mL (≈ 3.02 µM); in the assay on Enterococcus faecalis [5], 1 µg/mL (≈ 3.02 µM); against Escherichia coli [6] it was at most 0.015 µg/mL; against Morganella morganii it was 0.015 µg/mL (≈ 0.0453 µM). Further, the MIC in the assay with Escherichia coli [7] is at most 0.015 µg/mL.

For the molecule `CCn1cc(C(=O)O)c(=O)c2cc(F)c(N3CCNC(C(F)F)C3)c(F)c21` (stereo not given), the MIC with Pseudomonas aeruginosa amounted to 32 µg/mL (≈ 82.6 µM); in the assay on Staphylococcus aureus [1] it was 0.12 µg/mL (≈ 0.31 µM); with Enterobacter cloacae [2] it was 1 µg/mL (≈ 2.58 µM); in the assay with Staphylococcus aureus [3], 0.25 µg/mL (≈ 0.645 µM); with Enterococcus faecalis [4], 4 µg/mL (≈ 10.3 µM); against Enterococcus faecalis [5] it was 4 µg/mL (≈ 10.3 µM). Besides, the minimum inhibitory concentration (MIC) came out at 0.5 µg/mL (≈ 1.29 µM) in the assay with Escherichia coli [6], 1 µg/mL (≈ 2.58 µM) against Morganella morganii and 0.5 µg/mL (≈ 1.29 µM) against Escherichia coli [7].

In the case of `O=C(O)c1cn(C2CC2)c2cc(N3CCNCC(O)C3)c(F)cc2c1=O` (stereo not given), the MIC worked out at 2 µg/mL (≈ 5.53 µM) with Pseudomonas aeruginosa; 4 µg/mL (≈ 11.1 µM) in the assay with Staphylococcus aureus [1]; 0.25 µg/mL (≈ 0.692 µM) in the assay with Enterobacter cloacae [2]; 16 µg/mL (≈ 44.3 µM) in the assay on Staphylococcus aureus [3]; 16 µg/mL (≈ 44.3 µM) against Enterococcus faecalis [4]; 16 µg/mL (≈ 44.3 µM) against Enterococcus faecalis [5]. The minimum inhibitory concentration (MIC) in the assay on Escherichia coli [6] is 0.25 µg/mL (≈ 0.692 µM); against Morganella morganii, 0.12 µg/mL (≈ 0.332 µM); against Escherichia coli [7] it was 0.5 µg/mL (≈ 1.38 µM).

As to `O=C(O)c1cn(-c2ccc(F)cc2)c2cc(N3CCNC(CF)C3)c(F)cc2c1=O` (stereo not given), the minimum inhibitory concentration (MIC) was 8 µg/mL (≈ 19.2 µM) in the assay with Pseudomonas aeruginosa; 0.25 µg/mL (≈ 0.599 µM) with Staphylococcus aureus [1]; 0.25 µg/mL (≈ 0.599 µM) in the assay on Enterobacter cloacae [12]; 0.5 µg/mL (≈ 1.2 µM) in the assay on Staphylococcus aureus [3]; 4 µg/mL (≈ 9.58 µM) against Enterococcus faecalis [4]; 4 µg/mL (≈ 9.58 µM) with Enterococcus faecalis [5]. Also, the figures for the minimum inhibitory concentration (MIC) in the assay on Escherichia coli [6], with Morganella morganii and in the assay on Escherichia coli [7] were 0.25 µg/mL (≈ 0.599 µM), 1 µg/mL (≈ 2.4 µM) and 0.25 µg/mL (≈ 0.599 µM), respectively.

`O=C(O)c1cn(C2CC2)c2cc(N3CCNC(CF)C3)c(F)cc2c1=O` (stereo not given): the MIC is 2 µg/mL (≈ 5.5 µM) with Pseudomonas aeruginosa; 0.12 µg/mL (≈ 0.33 µM) against Staphylococcus aureus [1]; 0.12 µg/mL (≈ 0.33 µM) with Enterobacter cloacae [2]; 0.25 µg/mL (≈ 0.688 µM) against Staphylococcus aureus [3]; 2 µg/mL (≈ 5.5 µM) in the assay on Enterococcus faecalis [4]; 1 µg/mL (≈ 2.75 µM) against Enterococcus faecalis [5]. The MIC in the assay on Escherichia coli [6] is 0.06 µg/mL (≈ 0.165 µM); against Morganella morganii it was 0.12 µg/mL (≈ 0.33 µM); with Escherichia coli [7], 0.03 µg/mL (≈ 0.0826 µM). The ED50 in the assay with Staphylococcus aureus [8] was 2.8 mg/kg; in the assay with Staphylococcus aureus [9], 0.94 mg/kg; in the assay with Escherichia coli [13] (Escherichia coli, po), 1.2 mg/kg; in the assay on Escherichia coli [15] it was 0.6 mg/kg. For the same molecule, the Ratio was determined as 3 in assay [14] and 2 in [16].

`CC1CN(c2cc3c(cc2F)c(=O)c(C(=O)O)cn3C2CC2)CCN1` (stereo not given): the MIC against Pseudomonas aeruginosa was found to be 0.25 µg/mL (≈ 0.724 µM); against Staphylococcus aureus [1] it was 0.12 µg/mL (≈ 0.347 µM); in the assay with Enterobacter cloacae [2] it was 0.015 µg/mL (≈ 0.0434 µM); against Staphylococcus aureus [3] it was 0.5 µg/mL (≈ 1.45 µM); against Enterococcus faecalis [4], 2 µg/mL (≈ 5.79 µM); in the assay on Enterococcus faecalis [5] it was 1 µg/mL (≈ 2.9 µM). The MIC was at most 0.015 µg/mL in the assay on Escherichia coli [6], 0.03 µg/mL (≈ 0.0869 µM) in the assay on Morganella morganii and at most 0.015 µg/mL with Escherichia coli [7]. Further, the median effective dose (ED50) with Staphylococcus aureus [8] was 2.4 mg/kg; in the assay with Staphylococcus aureus [9], 0.61 mg/kg; in the assay on Escherichia coli [13] (Escherichia coli, po), 0.42 mg/kg; with Escherichia coli [15], 0.09 mg/kg. For the same molecule, the Ratio in assay [14] is 3.9; in [16] it was 4.7.

`CCn1cc(C(=O)O)c(=O)c2cc(F)c(N3CCNC(CF)C3)cc21` (stereo not given): the minimal inhibitory concentration (MIC) in the assay on Pseudomonas aeruginosa is 32 µg/mL (≈ 91.1 µM); with Staphylococcus aureus [1], at most 0.12 µg/mL; in the assay with Enterobacter cloacae [2], 0.12 µg/mL (≈ 0.342 µM); in the assay with Staphylococcus aureus [3], 0.25 µg/mL (≈ 0.712 µM); against Enterococcus faecalis [4], 4 µg/mL (≈ 11.4 µM); with Enterococcus faecalis [5], 2 µg/mL (≈ 5.69 µM). Further, the results for the minimal inhibitory concentration (MIC) in the assay on Escherichia coli [6], in the assay with Morganella morganii and in the assay on Escherichia coli [7] were 0.12 µg/mL (≈ 0.342 µM), 0.12 µg/mL (≈ 0.342 µM) and at most 0.12 µg/mL, respectively. Besides, the ED50 in the assay on Staphylococcus aureus [8] is 6 mg/kg; in the assay on Staphylococcus aureus [9], 2.6 mg/kg; in the assay on Escherichia coli [13], 2.8 mg/kg; in the assay with Escherichia coli [15] it was 3 mg/kg. Moreover, the Ratio turned out to be 2.3 in assay [14] and 1 in assay [16].

`CCn1cc(C(=O)O)c(=O)c2cc(F)c(N3CCNC(CO)C3)cc21.Cl` (stereo not given): the minimum inhibitory concentration (MIC) against Pseudomonas aeruginosa is 64 µg/mL; with Staphylococcus aureus [1], 8 µg/mL; with Enterobacter cloacae [2], 1 µg/mL; against Staphylococcus aureus [3], 32 µg/mL; against Enterococcus faecalis [4] it was 16 µg/mL; in the assay on Enterococcus faecalis [5], 16 µg/mL. Moreover, the MIC against Escherichia coli [6] stood at 2 µg/mL; against Morganella morganii, 0.5 µg/mL; against Escherichia coli [7], 1 µg/mL.

`O=C(O)c1cn(C2CC2)c2cc(N3CCNCC(F)C3)c(F)cc2c1=O` (stereo not given): the minimum inhibitory concentration (MIC) stood at 2 µg/mL (≈ 5.5 µM) against Pseudomonas aeruginosa; 0.25 µg/mL (≈ 0.688 µM) against Staphylococcus aureus [1]; 0.06 µg/mL (≈ 0.165 µM) against Enterobacter cloacae [2]; 1 µg/mL (≈ 2.75 µM) in the assay on Staphylococcus aureus [3]; 4 µg/mL (≈ 11 µM) with Enterococcus faecalis [4]; 4 µg/mL (≈ 11 µM) against Enterococcus faecalis [5]. Moreover, the MIC stood at 0.03 µg/mL (≈ 0.0826 µM) in the assay on Escherichia coli [6], 0.06 µg/mL (≈ 0.165 µM) in the assay on Morganella morganii and 0.03 µg/mL (≈ 0.0826 µM) with Escherichia coli [7].
